Laboratory results reported in ChEMBL document CHEMBL3526146, “In vitro and in vivo metabolism and pharmacokinetics of BMS-562086, a potent and orally bioavailable corticotropin-releasing factor-1 receptor antagonist” (Drug Metab Dispos, 2012).
Each block holds one molecule with its values, some of them ahead of it.

Key:
[1] = Drug metabolism in bile duct-cannulated Sprague-Dawley rat urine assessed as DPH-124921metabolite level at 30 mg/kg, po after 12 hrs by LC-MS/MS analysis; assay type: ADME, organism-based; parameters: dose 30 mg/kg, route oral; conditions: in vivo
Procedure, shortened: (§1)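 Male bile-duct-cannulated Sprague-Dawley rats (n=3), fasted overnight, received 30 mg/kg by gavage in 0.5% methylcellulose. Urine and bile were collected 0-12 h and pooled by equal percentage weight across animals, then centrifuged. Supernatants were profiled by LC/MS/MS. Bile was also treated with β-glucuronidase in pH 4.8 acetate buffer, 37°C, 16 h.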

[2] = Drug metabolism in bile duct-cannulated Sprague-Dawley rat urine assessed as DPH-123554 metabolite level at 30 mg/kg, po after 12 hrs by LC-MS/MS analysis; assay type: ADME, organism-based; parameters: dose 30 mg/kg, route oral; conditions: in vivo; procedure, shortened: as §1
[3] = Drug metabolism in bile duct-cannulated Sprague-Dawley rat bile assessed as DPH-123554 metabolite level at 30 mg/kg, po after 12 hrs by LC-MS/MS analysis; assay type: ADME, organism-based; parameters: dose 30 mg/kg, route oral; conditions: in vivo; procedure, shortened: as §1
[4] = Plasma clearance in beagle dog at 1 mg/kg, iv; assay type: ADME, organism-based, Canis lupus familiaris; parameters: dose 1 mg/kg, route intravenous
Procedure, shortened: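 Male beagle dogs (n=3), one-way IV/PO crossover with a one-week washout, fasted about 15 h before and 4 h after dosing. IV dose of 1 mg/kg as a saphenous bolus in N,N-dimethylacetamide:propylene glycol:water (1:7:2); PO dose of 5 mg/kg by gavage in 0.5% methylcellulose. Plasma sampled 0–96 h and assayed by LC/MS/MS (LLOQ 1.00 ng/ml). Noncompartmental analysis; CL = dose/AUC(INF) after IV; F from dose-normalized AUC ratio.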

Liver microsome = assay: Drug metabolism in human liver microsomes assessed as DPH-123554 metabolite formation at 100 uM after 1 hr in presence of NADPH and ketoconazole; assay type: ADME
[5] = Drug metabolism in human cryopreserved hepatocytes assessed as 7-hydroxycoumarin formation at 25 uM after 3 hrs by HPLC analysis; assay type: ADME, cell-based, Hepatocyte
Canis familiaris = assay: Terminal volume of distribution in beagle dog at 1 mg/kg, iv; assay type: ADME, organism-based, Canis lupus familiaris; parameters: dose 1 mg/kg, route intravenous; conditions: in vivo
Procedure, shortened: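 Male beagles (n=3, 10.1-12.7 kg), fasted ~15 h pre- and 4 h post-dose, given a 1 mg/kg IV bolus via saphenous vein catheter in N,N-dimethylacetamide:propylene glycol:water (1:7:2). Plasma drawn 0-96 h and assayed by LC/MS/MS. Noncompartmental analysis; Vz = CLp (dose/AUC(INF)) divided by elimination rate constant.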

[6] = Drug metabolism in cynomolgus monkey cryopreserved hepatocytes assessed as decrease of compound level at 25 uM after 3 hrs by HPLC analysis; assay type: ADME, cell-based, Macaca fascicularis, Hepatocyte; conditions: read-out: Drug metabolism
Procedure, shortened: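 Mouse, rat, dog, monkey and human hepatocytes (trypan blue viability checked) at 1.0×10^6 cells/ml in Krebs-Henseleit buffer were incubated with 25 µM compound, in duplicate. Conditions were 37°C, 95/5 O2/CO2, orbital shaking, 3 h. 7-Ethoxycoumarin and 7-hydroxycoumarin (100 µM) served as positive controls, with a cell-free negative control. Reactions were quenched with ice-cold acetonitrile, then sonicated and centrifuged; supernatants were analysed by LC/MS/MS.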

[7] = Tmax in beagle dog at 5 mg/kg, po; assay type: ADME, organism-based, Canis lupus familiaris; parameters: dose 5 mg/kg, route oral; conditions: in vivo
Procedure, shortened: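 Male beagles (n=3, 10.1-12.7 kg) in one-way crossover, one-week washout after IV leg; fasted ~15 h before and 4 h after dosing. Single gavage 5 mg/kg in 0.5% aqueous methylcellulose. Plasma sampled 0-96 h, parent measured by validated LC/MS/MS (1.00-1000 ng/ml). Noncompartmental analysis; Tmax taken from observed data.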

[8] = Drug metabolism in mouse hepatocytes assessed as decrease of compound level at 25 uM after 3 hrs by HPLC analysis; assay type: ADME, cell-based, Hepatocyte; conditions: read-out: Drug metabolism
[9] = AUC (infinity) in beagle dog at 1 mg/kg, iv; assay type: ADME, organism-based, Canis lupus familiaris; parameters: time infinity, dose 1 mg/kg, route intravenous; conditions: plasma
Procedure, shortened: (§2)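 Male beagle dogs (n=3, 10.1-12.7 kg) in a one-way IV/PO crossover with one-week washout, fasted ~15 h pre-dose and 4 h post-dose. Dosing was 1 mg/kg IV bolus into the saphenous vein in DMA:propylene glycol:water (1:7:2), or 5 mg/kg gavage in 0.5% methylcellulose. Blood was sampled 0-96 h. Plasma was assayed by LC/MS/MS (LLOQ 1.00 ng/ml) with noncompartmental analysis; Cmax was observed directly.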

[10] = AUC (infinity) in beagle dog at 5 mg/kg, po; assay type: ADME, organism-based, Canis lupus familiaris; parameters: time infinity, dose 5 mg/kg, route oral; conditions: plasma; procedure, shortened: as §2

Drug metabolism [1]: metabolite_detected
SMILES: COc1ccc(-c2c(C)nn3c(N)nc(C)nc23)c(C)n1

Drug metabolism [2]: metabolite_detected
Drug metabolism [3]: metabolite_detected
SMILES: CC[C@@H](C)Nc1nc(C)nc2c(-c3ccc(O)nc3C)c(C)nn12

clearance [4]: 11.6 mL/min/kg
Drug metabolism (Liver microsome): metabolite_not_detected
Drug metabolism [5]: metabolite_detected
Vz (Canis familiaris): 28.2 L/kg
metabolised at 3 h, 25 µM [6]: 83%
Tmax [7]: 45 min
metabolised at 3 h, 25 µM [8]: 75%
AUC(0-inf) [9]: 4.3 µM·h
AUC(0-inf) [10]: 13 µM·h
SMILES: CC[C@@H](C)Nc1nc(C)nc2c(-c3ccc(OC)nc3C)c(C)nn12 [PEXACERFONT]
